The EternaBench riboswitch data

Tested on: MS2 coat protein
Test: apparent Kd, MS2 coat protein; higher = weaker binding; RNA-MaP array; FMN 200 µM where present
Outline: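 Apparent Kd: the median of filtered binding-curve fits from single clusters. Designs were transcribed on Illumina sequencing-chip clusters by stalled E. coli RNA polymerase and titrated with SNAP-549-labelled MS2 coat protein from 0.7 or 1.5 nM, doubling to 3 µM, in 100 mM Tris-HCl pH 7.5, 80 mM KCl, 4 mM MgCl2, BSA, DTT, yeast tRNA and Tween-20. Each series ran without and then with constant ligand, and green signal was normalised to red-channel RNA signal and control-cluster median Fmax.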

[1] = designed as: ON switch for flavin mononucleotide, no ligand
[2] = ligand present: flavin mononucleotide, designed as: ON switch for flavin mononucleotide
[3] = designed as: OFF switch for flavin mononucleotide, no ligand
[4] = ligand present: flavin mononucleotide, designed as: OFF switch for flavin mononucleotide

Row | Sequence | apparent Kd [1] | apparent Kd [2] | apparent Kd [3] | apparent Kd [4]
1 | GGACGUCUCAUUAACAUGAGGAUCACCCAUGUCAAAAGACAUGAGGAUAUGGUUCCUAAUUGGAACCAGAAGGCAUGGACGUCC | 0.853 µM | 0.0678 µM | – | –
2 | AUAGCAUACCGAGGAUAUUCAUAUAAUAAAUAAACAUGAGGAUCACCCAUGUGGCGAAAGCCUAGGGAGAAGGCGGAAUGCUAC | 0.225 µM | 0.0253 µM | – | –
3 | UGAUAACAUGUAGGAUAUCCAGCAUUGACCAUCGGAGAAGGACAUGAGGAUCACCCAUGUACCGAUACAAUGGGAUAAUGGAAU | – | – | 0.0155 µM | 0.0172 µM
4 | AGAUAGUCAGGAUAUACGUGGAUGGAACACUUAUUUCCACUACAUGAGGAUCACCCAUGUAGAAGGGACUAUCA | – | – | 0.0178 µM | 0.0178 µM
5 | AUCUCAGGACGAGGAUAUCAAUACAUGAGGAUCACCCAUGUAUUACUACUGUGAUCCUUCAAGGCUGAGAAGGCGUCCCAAAUG | – | – | 0.0207 µM | 0.0378 µM
6 | UUAAUGUGAGGAUAUCAGGUGUGCUAGAGAACUGGUACAUCUGAGAAGGCACAUGAGGAUCACCCAUGUUCUUC | – | – | 0.0428 µM | 0.197 µM
7 | CAGAAGUCAGGAUAUGCUGCUCGUCACUUGCGUGAUGAGUAGCAGAAGGGACAUGAGGAUCACCCAUGUAAAGA | – | – | 0.0631 µM | 0.113 µM
8 | AAUUCACAUGAGGAUCACCCAUGUCAGGAUAUGGUGACGCGGGUUUCGGUGCGUGUUGCCAGAAGGGACAGCUA | – | – | 0.0792 µM | 0.119 µM
9 | AGUGUAUCCCUAGGAUAUGCACAUGAGGAUCACCCAUGUAAACCCGCGCAGGCUCUUCUCAUGUCGCAGAAGGAGGGACCCGGA | – | – | 0.311 µM | 0.0396 µM
10 | ACAUGAGGAUCACCCAUGUGGAGUGAAGAAGGUGGAUACUUAUGACUCUCCCAUGUACAUAGGACUGAGGAUAUUCUAAUAAUU | 0.0312 µM | 0.0272 µM | – | –
11 | AGACUGCGUAGAAUUAGCAGCUGACAGGAUAUGACAUGAGGAUCACCCAUGUGAAAUAAGAAGAGUCAGAAGGGUCACGACACA | – | – | 0.0113 µM | 0.00989 µM
12 | UGUGCGUAUGUGAGGAUAUGCUGGUCCUUGGAUCGGCAGAAGGCACAUGAGGAUCACCCAUGUGGUGUCGUACC | – | – | 0.161 µM | 0.0404 µM
13 | UCACGGGACUAAGGAUAUACAUGAUCCAUUUUUGUAGAAGGUAGAAUGUUAGAUCAUAAACUAAACAUGAGGAUCACCCAUGUU | – | – | 0.0235 µM | 0.0225 µM
14 | GCUGGAAAAGGAUAUACAUAACGUGCUUCGGCACGAGAUCUACAUGAGGAUCACCCAUGUAGAAGGUUUCCAGC | – | – | 0.014 µM | 0.0302 µM
15 | GUAGCAUUGACAGGAUAUCCAUAUCCGAAAGGGACAUGAGGAUCACCCAUGUCGCGAAAGCGGUGGGAGAAGGGUCUAUGCUAC | 0.00503 µM | 0.00438 µM | – | –
16 | GUUGGCGUAGAAGGAUAUUGGUGAUGCGUCUUGUACAUGAGGAUCACCCAUGUCACUCUGCACGCCGAGAAGGUCUGCAAAUGG | 0.11 µM | 0.0876 µM | – | –
17 | UGGUACAUCGGAGGAUAUCAUGUAAAUACAUGAGGAUCACCCAUGUCGAUGGAGACAUCGGAGAUUGAGAAGGCCGAUGUACCU | 0.48 µM | 0.0234 µM | – | –
18 | CUAUAUAAUACCUCAUGUACAUGAGGAUCACCCAUGUUAACUUAGGAUAUAUUUAUAUUAAUAGAGUAGAAGGAAGUACUAUUU | – | – | 0.0221 µM | 0.0174 µM
19 | GAUCAACAUGAGGAUCACCCAUGUGAGGAUAUGAUACUAUGUACUUCGGUACAUAGUAUCAGAAGGCAUAUUGA | – | – | 0.0548 µM | 0.0419 µM
20 | UUAAUUAUACAAGGAUAUCUAUUGUAGUUUCGACUUACAUGAGGAUCACCCAUGUUAAUAUGUUUAGAGAAGGUGUAUUUUCAG | 0.0983 µM | 0.0611 µM | – | –
21 | AAGAAGGACGCAGGAUAUCCAGGACCUCCCGCAGGAGAAGGGCGAGACAUGAGGAUCACCCAGACAUGAGGAUCACCCAUGUAG | – | – | 0.0374 µM | 0.0372 µM
22 | UGAUCGAGAGAUCUUAGAUUCUGGUAGGAUAUACAUUAUGUUAAAAUUACAUGAGGAUCACCCAUGUAGAAGGACUAGAGUCUA | – | – | 0.00613 µM | 0.00912 µM
23 | CUUAUGUGAGGAUAUCAGUAGUGAUACGAUAGUAUUACUGCUGAGAAGGCACAUGAGGAUCACCCAUGUUCCUC | – | – | 0.117 µM | 0.422 µM
24 | CUGACCUGUGUCAGGAUAUCGUUUGCCAUUGUGACUGAGAAGGGACAUGAGGAUCACCCAUGUCGAGCGACGGG | – | – | 0.0284 µM | 0.0357 µM
25 | UGGGUAAGUGUAGGAUAUUUAUAUUAAUAGUAUGGAGAAGGACAUGAGGAUCACCCAUGUACAGGGAGUUACCCAUUUCCUCUC | – | – | 0.778 µM | 1.2 µM
26 | GUUAAGGUAGGAUAUACGAUAAUAUAGGGUAGAAUUAUAACACAUGAGGAUCACCCAUGUAGAAGGACCAAUUG | – | – | 0.0312 µM | 0.0395 µM
27 | UCAUCAAAUUGAACAUGAGGAUCACCCAUGUAGGAUUAGCCACAGGAUAUCCGUGCUAGAAUGUGGGAGAAGGGUGGUCACUCC | 0.334 µM | 0.0645 µM | – | –
28 | UCCUACAUGGGAGGAUAUCCUCAAGAGACAUGAGGAUCACCCAUGUAUUAUAUGCCUCAUGGCAUGGAGAAGGCCCAUGUAGGU | 0.205 µM | 0.157 µM | – | –

Row | Sequence | apparent Kd [1] | apparent Kd [2] | apparent Kd [3] | apparent Kd [4]
29 | UGCCUGAGUCGAGGAUAUUAUGGAUCCUUUAAUACAUGAGGAUCACCCAUGUAAUUAAUUAUACAUGAGAAGGCGACUCAGGCU | 0.0888 µM | 0.0125 µM | – | –
30 | UUAUUUAGGUAGGAUAUCGAUAUUAAUUAUUAUCGAGAAGGGUCUACAUGAGGAUCACCCAUGUUAGCAUGUAU | – | – | 0.0281 µM | 0.0299 µM
31 | AAGAUGUGAGGAUAUCACGAGAGCGUCAAACGGACACUCUCUGAGAAGGCACAUGAGGAUCACCCAUGUCCAAA | – | – | 0.0572 µM | 0.295 µM
32 | CUCGAGUUAGGAUAUCGAACGUAACAAGCGGAAACUCCCGCCGAGAAGGAACAUGAGGAUCACCCAUGUGAAAC | – | – | 0.0149 µM | 0.0183 µM
33 | GGUUGACAAAGUCAACCAUAACGAACAUGAGGAUCACCCAUGUAGGAUAUGCUACUCAAAGAGUAGCAGAAGGACAUGUGCCUU | – | – | 0.0357 µM | 0.293 µM
34 | GAACACGGAGGAUAUACAUGAGGAUCACCCAUGUUGAUCCUCAUUAAAAUUGAUAACUGUAGAAGGCCGUGAUA | – | – | 0.0447 µM | 0.0222 µM
35 | UUUAUACAUGAGGAUCACCCAUGUGAGGAUAUGCUUUAUUAUUAUUAUUAUUAUUAUUGCAGAAGGCACGUUAU | – | – | 0.0393 µM | 0.0548 µM
36 | CUUUGGAUGUCAGGAUAUUGAAUCAUGGAUGGUAUCUUACAGUCUUACAUGAGGAUCACCCAUGUCGAGAAGGGAUAUCAGCUC | – | – | 0.00615 µM | 0.0105 µM
37 | GGAUGACAAAGUCAUCCAAUUCGAACAUGAGGAUCACCCAUGUAGGAUAUGCUACACAAAGUGUAGCAGAAGGACAUGUGCUUU | – | – | 0.0365 µM | 0.169 µM
38 | UCGGCGCGAGGAUAUGCGGUUCCUCCCUCGGGCCGGAGCGUACAUGAGGAUCACCCAUGUAGAAGGCGCGCCGC | – | – | 0.0139 µM | 0.0151 µM
39 | GGAAAUCAUGUAGGAUAUGCAUGGCGAAGCUACGCAGAAGGACAUGAGGAUCACCCAUGUUAUAGCGUCCGAGAAGGGAUGCAA | – | – | 0.04 µM | 0.218 µM
40 | UCCUUGUCCUGAGGAUAUCCGUGGUGACCGAAAGGAGAAGGCAGGACAUGAGGAUCACCCAUGUACCCAGAAAACGUGCAGAGA | – | – | 0.0359 µM | 0.232 µM
41 | CCACGACAUGAGGAUCACCCAUGUCAGGAUAUCCCUCAUUGUAUGAAAAUACAAUGAGGGAGAAGGGACGUGAC | – | – | 0.0338 µM | 0.0316 µM
42 | GUAGCUAUCGCAGGAUAUUCAUACCGGAAACGGACAUGAGGAUCACCCAUGUGGCGAAAGCCUUGGGAGAAGGCCGAUAGCUAC | 1.16 µM | 0.789 µM | – | –
43 | CCCACGCAUGAGAAGGGACAGGCGUGCAAUUCGACAUGAGGAUCACCCAUGUCAGGAUAUCAGUUAAGGUGGGCAGAACCGAUG | – | – | 0.0154 µM | 0.0573 µM
44 | CCGGAAAUAGAGGAUAUAGGAGUCGAUAGACUCCUAGAAGGCUAUACAUGAGGAUCACCCAUGUGUCCUACCGG | – | – | 0.0174 µM | 0.0396 µM
45 | UGGUACAUGGGAGGAUAUGGGUUGAUAACAUGAGGAUCACCCAUGUUAAAUAUGCCUAAUGGCAACUAGAAGGCCCAUGUACCU | 0.377 µM | 0.0408 µM | – | –
46 | GGAUGUCAAAGACAUCCAAAUCGAACAUGAGGAUCACCCAUGUAGGAUAUGCUACUCAAAGAGUAGCAGAAGGACAUGUGCUUU | – | – | 0.0415 µM | 0.223 µM
47 | GUCAGCUCGUGAGGAUAUACAUGUGCUGGAUACAGCACUAUUAAGUUCACAUGAGGAUCACCCAUGUAGAAGGCACGAGCUGAU | – | – | 0.0158 µM | 0.0204 µM
48 | AAGGAACGAGGAUAUGCAGGUUGAGCUCGAGUUCGACCGGAACAUGAGGAUCACCCAUGUAGAAGGUGUAUCCC | – | – | 0.0241 µM | 0.0244 µM
49 | GGGUACAUCGGAGGAUAUCAUGUAAAUACAUGAGGAUCACCCAUGUCGAUCGAGACAUCGGAGAUUGAGAAGGCCGAUGUACCG | 0.163 µM | 0.286 µM | – | –
50 | ACAGGUUAAGGAUAUACAUGAGGAUCACCCAUGUCGAGUAUCUUGUCAUGCCGCCCAUGUAGAAGGUAACAUGG | – | – | 0.0135 µM | 0.017 µM
51 | UUAAUAAUACAAGGAUAUCUAUUGUUCUUAAGACAUACAUGAGGAUCACCCAUGUUAAUAUAUGUAGAGAAGGUGUAUUUUCAG | 0.0305 µM | 0.0229 µM | – | –
52 | UUUUAACAUGAGGAUCACCCAUGUGAGGAUAUCGAAAUUUAUAUUAAUAUUUAUAAUACGAGAAGGCACAUUUU | – | – | 0.0849 µM | 0.0906 µM
53 | AACAGGCGUGCCCUGAGUCCACAUGAGGAUCACCCAUGUGAGAGAAGGACCCUCGAGAGAGUUGGGUAGGAUAUCUCCGAUGGG | – | – | 0.024 µM | 0.0575 µM
54 | UAUAUAUAGUAAGGAUAUGUAUAUAUUUUAUAAACAGAAGGUACUGACAUGAGGAUCACCCAUGUUUUAGUGUGGGCAUGUAGA | – | – | 0.0721 µM | 0.109 µM
55 | GGAUAGGACAGAGGAUAUACGUGCUAGAGAUACUAGCAAAAUUUCCUCACAUGAGGAUCACCCAUGUAGAAGGCUUUCCUAUCG | – | – | 0.0063 µM | 0.037 µM
